Assay [1] is described as follows: OD615 S. cerevisiae growth inhibition, permissive medium, pilot counter-assay, permissive growth control for S. cerevisiae lifespan shortening project (AID 705). The conditions noted are these: OD615, 24 h, at 10 µM, active compounds read high. The procedure, abridged: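 System: S. cerevisiae with engineered DeaD lifespan system. Medium: SC raffinose/galactose permissive medium. Doses: single compound dose of 10 µM, 0.25% DMSO final. Schedule: 24 h exposure, 30 °C. Measured by: OD615 turbidity read. Read-out: growth inhibition.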

The nature of assay [2]: Restrictive medium S. cerevisiae growth inhibition, OD615, pilot screen of yeast lifespan reduction project, restrictive growth control (AID 706;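 active means growth inhibition above a set limit, 3 SD over mean compound inhibition, in both replicates, cut at about 43% in these data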;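 further: modified DeaD lifespan yeast strain shifted to restrictive glucose medium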). The conditions noted are these: OD615, 48 h, at 10 µM, active compounds read high. An outline of the steps:
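Assay system – genetically modified Saccharomyces cerevisiae, DeaD replicative lifespan assay strain · Medium – CSMM-D glucose medium · Doses – 10 µM compound, 0.25% DMSO · Times – 4 h pre-incubation, 48 h exposure at 30 °C · Signal – optical density at 615 nm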

A short description of assay [3]: viability gain of MRP-1-high H69AR cells under doxorubicin, pilot screen, MRP-1 activator project, CellTiter-Glo, duplicate (AID 807;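 active means viability increase at or above a cutoff of the median across tested compounds plus 3 SD, cut at about 8.5% in these data, passing the limit was not always enough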;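 further: compound pretreatment 18-22 h then 72 h combined with doxorubicin; 0% = doxorubicin alone and 100% = vehicle without doxorubicin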). The conditions noted are these: H69AR viability with doxorubicin, CellTiter-Glo luminescence; at 10 µM; active compounds read high.
Assay [4] is described as follows: growth suppression of beta-catenin knockout HCT116, pilot screen, human colon tumor cells (AID 823;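 active means cell viability at or below a set limit in both duplicate runs, the limit being the all-compound median minus 4 SD, cut at about 23% in these data, passing the limit was not always enough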;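 further: 0% = wells killed by 20 µM Hyamine and 100% = untreated DMSO cell wells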). The following applies: CellTiter-Glo, 60 h, at 10 µM, active compounds read low. (In general: ATP-based viability assays read luminescence as a measure of living cells.)
The nature of assay [5]: growth suppression of PTEN-deleted HCT116, pilot screen, cell-based, HCT116 clonal line, CellTiter-Glo (AID 824;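 active means viability at or below 27.92% in each of two runs, the all-compound median minus 4 SD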;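 further: 0% = 20 µM Hyamine control and 100% = vehicle cell control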). The following applies: 60 h, at 10 µM, active compounds read low.
A short description of assay [6]: inhibitors of the yeast RAM network, pilot screen, dse1pr::URA3 reporter, 5-FOA selection (AID 869;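 active means inhibition over a set limit, the all-compound mean plus 3 SD, in both replicate runs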;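 further: 0% = DMSO wells with no growth and 100% = 10 µM 1-NA-PP1 with full growth; RAM network block rescues cells from 5-FOA so hits raise OD615 growth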). The conditions noted are these: S. cerevisiae dse1pr::URA3 5-FOA growth, OD615, 2 d; at 10 µM; active compounds read high; strain carries analog-sensitive mutant Cbk1 kinase.
A short description of assay [7]: RAM signaling pathway blockade in yeast – S. cerevisiae, Pdr1DBD-CYC8 efflux-inhibited sensitized strain, primary screen (AID 1298;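 active means RAM network inhibition above 8.4% in each of two replicates, 3 SD over the compound average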;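 further: 0% = DMSO untreated cells without growth and 100% = 10 µM 1-NA-PP1 full growth; higher means more yeast growth rescued from 5-FOA killing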). The conditions noted are these: S. cerevisiae cbk1-as DSE1-URA3 strain, 5-FOA growth OD615, 2 d; at 50 µM; active compounds read high.

Unmarked numbers belong to inactive results. Records with an inconclusive call do not appear. Active and inactive are the calls of the source.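 How the source made its calls, unless noted: active means growth inhibition above 25% in both replicates, a cutoff set 3 SD above the mean; inconclusive means above 25% in only one replicate; inactive means the rest.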

From PubChem BioAssay come the findings set out here.

The viability is a read-out of living cells in per cent, often relative to untreated cells. For orientation: inhibition means the drop in the measured response relative to a control, in per cent.

As for `CCN(Cc1ccccc1)C(=O)Cn1cc2c(n1)CCCC2`, the figures for the growth inhibition in assay [1] and in assay [2] were -5.23% and -2.12%, respectively. The viability increase in assay [3] is 1.91%. In addition, the results for the viability in assay [4] and in assay [5] were 94% and 92.5%, respectively. Also, in assay [6], the inhibition was 2.06%. For the same compound, the RAM network inhibition in assay [7] was -1.27%.

Take `Cc1onc(-c2ccccc2Cl)c1C(=O)NCC1CCCO1` (centres undefined): the results for the growth inhibition in assay [1] and in assay [2] were -0.6% and 3.56%, respectively. For the same compound, the viability increase in assay [3] is -1.44%. The viability was 88.7% in assay [4] and 95.8% in assay [5]. For the same compound, the inhibition in assay [6] was 1.24%. The RAM network inhibition in assay [7] was -0.74%.

Consider `O=C(OCC(F)(F)C(F)F)c1ccccc1C(=O)Oc1ccc(F)cc1F`, for which the values for the growth inhibition in assay [1] and in assay [2] were -2.13% and -13.3%, respectively. Besides, in assay [3], the viability increase is -3.1%. In addition, the viability in assay [4] is 99.1%; in assay [5], 96.1%. In addition, the inhibition in assay [6] was 1.86%. Further, the RAM network inhibition in assay [7] was 3.89%.

Turning to `COc1cc(-c2nc3cnccn3c2Nc2ccccc2)ccc1O`, the values for the growth inhibition in assay [1] and in assay [2] were -7.8% and 0.535%, respectively. For the same compound, the viability increase in assay [3] is -5.59%. Moreover, the values for the viability in assay [4] and in assay [5] were 47.8% and 44.7%, respectively. For the same compound, the inhibition in assay [6] is 2.43%. For the same compound, the RAM network inhibition in assay [7] was 0.41%.

For the compound `CC1CCCN(Cc2nc3c(c(=O)n(C)c(=O)n3C)n2Cc2c(F)cccc2Cl)C1` (centres undefined), the figures for the growth inhibition in assay [1] and in assay [2] were -8.39% and -6.31%, respectively. Besides, in assay [3], the viability increase was -4.6%. Also, the viability in assay [4] is 84.4%; in assay [5], 80.2%. Further, the inhibition in assay [6] is 1.09%. Besides, the RAM network inhibition in assay [7] was 10.9%.

On to `Cc1cccc(OCCSc2cc(C)nc(N)n2)c1`, for which the growth inhibition in assay [1] is -6.16%; in assay [2], -8.02%. Moreover, in assay [3], the viability increase was -1.44%. Further, the viability in assay [4] is 89.1%; in assay [5] it was 79.1%. Besides, in assay [6], the inhibition was -0.215%. In assay [7], the RAM network inhibition is -2.06%.

In the case of `CCn1ncc(C2=NOC(C(=O)Nc3c(C)nn(Cc4ccc(F)cc4)c3C)C2)c1C` (centres undefined), the growth inhibition was -7.87% in assay [1] and -11.5% in assay [2]. Also, the viability increase in assay [3] was 0.42%. The viability in assay [4] is 93.5%; in assay [5], 88.7%. The inhibition in assay [6] is 1.59%. Further, the RAM network inhibition in assay [7] is 1.41%.

Regarding `O=C1CCCCCN1Cc1nnc(SCc2nc3ccccc3s2)n1-c1ccccn1`, the values for the growth inhibition in assay [1] and in assay [2] were -3.83% and 19.8%, respectively. Moreover, the viability increase in assay [3] was -3.45%. For the same compound, the viability in assay [4] was 91.7%; in assay [5] it was 95%. In addition, the inhibition in assay [6] is 1.07%. Besides, the RAM network inhibition in assay [7] was 2.7%.

As for `CCOc1ccccc1NC(=O)CN1C(=O)COc2ccc(Cl)cc21`, the results for the growth inhibition in assay [1] and in assay [2] were -16.8% and -11.8%, respectively. In addition, in assay [3], the viability increase is -1.27%. In addition, the values for the viability in assay [4] and in assay [5] were 91.7% and 84.2%, respectively. Also, the inhibition in assay [6] is 4.02%. Also, in assay [7], the RAM network inhibition is 5.69%.

As to `COc1ccc(S(=O)(=O)n2cnc3cc(C)c(C)cc32)cc1`, the values for the growth inhibition in assay [1] and in assay [2] were 3.51% and 6.05%, respectively. Moreover, the viability increase in assay [3] is -1.56%. The viability was 90.9% in assay [4] and 93.4% in assay [5]. The inhibition in assay [6] was 1.26%. For the same compound, in assay [7], the RAM network inhibition is -1.04%.

As to `CCOc1ccc(/C(=N\O)C(C)NO)cc1` (centres undefined), the results for the growth inhibition in assay [1] and in assay [2] were -16.4% and -10.4%, respectively. Moreover, the viability increase in assay [3] was 1.06%. Further, the viability in assay [4] is 87.9%; in assay [5], 97.1%. Moreover, the inhibition in assay [6] was 0.925%. Further, in assay [7], the RAM network inhibition was 3.88%.

For the compound `CCSc1nnc(NC(=O)CCn2c(=O)oc3ccccc32)s1`, the growth inhibition is -3.29% in assay [1] and -6.38% in assay [2]. Further, the viability increase in assay [3] is -0.78%. Also, the viability in assay [4] was 102%; in assay [5], 103%. Moreover, in assay [6], the inhibition was 0.22%. Also, the RAM network inhibition in assay [7] is 9.53%.

For `Cc1cc(C)n(Cc2ccccc2F)c(=O)c1C#N`, the growth inhibition in assay [1] was -7.71%; in assay [2], -16.5%. For the same compound, in assay [3], the viability increase is -1.4%. Further, the results for the viability in assay [4] and in assay [5] were 105% and 96.9%, respectively. For the same compound, the inhibition in assay [6] is 0.375%. Also, the RAM network inhibition in assay [7] is 4.95%.

`CN1CCN(CCCNC(=O)c2cc3c(-c4ccc(Cl)cc4)nn(C)c3s2)CC1`: the values for the growth inhibition in assay [1] and in assay [2] were -8.24% and -2.25%, respectively. Further, the viability increase in assay [3] was -8.21%. Further, the viability in assay [4] was 2.18% (active); in assay [5], 2% (active). In assay [6], the inhibition was 0.445%. Also, the RAM network inhibition in assay [7] is 0.92%.

`Cc1ccc(C(=O)CSc2nnc(-c3cccs3)n2C)o1`: the growth inhibition in assay [1] was 1.85%; in assay [2], 28.1%. Further, the viability increase in assay [3] was -3.5%. In addition, the viability in assay [4] and in assay [5] was 108% each time. In addition, the inhibition in assay [6] was 0.5%. Also, the RAM network inhibition in assay [7] is 3.7%.

With `CN(C)C1NC(=O)c2cc(-c3ccccc3)sc2N1` (centres undefined), the growth inhibition is -5.92% in assay [1] and -10.2% in assay [2]. Besides, in assay [3], the viability increase is -0.01%. Besides, the viability in assay [4] was 102%; in assay [5], 104%. Also, the inhibition in assay [6] is 0.135%. Moreover, the RAM network inhibition in assay [7] was 2.33%.

Consider `CSC1=NCCN1C(=O)c1ccco1`, for which the results for the growth inhibition in assay [1] and in assay [2] were 1.44% and -4.79%, respectively. For the same compound, the viability increase in assay [3] is 0.04%. The viability in assay [4] was 103%; in assay [5], 98.3%. For the same compound, in assay [6], the inhibition was 0.865%. Also, the RAM network inhibition in assay [7] was 3.19%.
